Source: PubChem
SR-BI DiI inh – inhibitors of mouse SR-BI mediated HDL lipid uptake; Q61009; ldlA[mSR-BI] CHO cells, DiI-HDL uptake fluorescence, 3 h; inhibition, % at 12.5 µM; 320,000 tested, 0.96% active; AID 488896;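 active means mean replicate inhibition of at least 70% and a set share of replicates each scoring 70 or more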
Target sequence (Q61009 whole entry, looked up): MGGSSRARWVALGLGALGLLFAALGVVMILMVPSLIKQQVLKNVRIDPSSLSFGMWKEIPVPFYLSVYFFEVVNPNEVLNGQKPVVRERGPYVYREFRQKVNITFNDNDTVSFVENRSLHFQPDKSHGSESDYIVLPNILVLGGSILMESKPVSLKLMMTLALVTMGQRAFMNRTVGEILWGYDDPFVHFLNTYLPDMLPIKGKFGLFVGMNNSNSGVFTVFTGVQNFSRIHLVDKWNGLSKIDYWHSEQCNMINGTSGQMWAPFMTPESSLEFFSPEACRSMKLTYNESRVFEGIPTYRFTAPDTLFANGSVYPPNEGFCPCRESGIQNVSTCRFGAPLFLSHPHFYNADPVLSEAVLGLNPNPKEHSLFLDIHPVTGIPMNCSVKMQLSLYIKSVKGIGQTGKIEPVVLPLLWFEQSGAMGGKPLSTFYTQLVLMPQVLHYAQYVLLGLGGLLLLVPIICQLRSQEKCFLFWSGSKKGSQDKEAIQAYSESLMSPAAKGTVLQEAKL
CAL PDZ FP-1 – CAL PDZ (human) peptide binding inhibition; purified CAL PDZ, TMR-peptide fluorescence polarization, 1 h; inhibition, % at 24.9 µM; 300,000 tested, 0.92% active;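 active means mean inhibition of at least 30% with at least half of replicates also reaching 30%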
dFosB act – activators of mouse delta FosB homodimer | P13346 | purified delta FosB, TAMRA-CDK5 oligo fluorescence polarization; percent of positive-control signal above neutral wells | activation, % at 25 µM | 340,000 tested, 0.99% active | AID 493131;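 active means mean activation above about 17%, with every replicate also reaching it, limit read from the data, passing the limit was not always enough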
SR-BI uptake up – enhances SR-BI lipid uptake from DiI-HDL | activation, % at 12.5 µM | 320,000 tested, 0.096% active | CHO ldlA[mSR-BI] cells, DiI-HDL uptake fluorescence, 3 h; 100 = double the neutral-control signal | AID 504775;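 active means mean replicate activation of at least 60% and every replicate at or above 60%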
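Assay system: LDL receptor-deficient CHO ldlA cells overexpressing murine SR-BI / Medium: BSA-supplemented, HEPES-buffered Ham's F12, pH 7.4 / Probe or stimulus: DiI-labelled HDL at 10 µg/mL final / Timing: compound with DiI-HDL co-incubation, 3 h at 37 °C / Technique: bottom-read cell fluorescence after medium removal, ex 550/em 595 nm / Measure: HDL uptake via cellular fluorescence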
CAL PDZ FP-2 – human CAL PDZ-peptide interaction inhibition. inhibition, % at 20 µM. purified CAL PDZ, TMR-peptide fluorescence polarization, 1 h. 330,000 tested, 0.02% active. AID 504414;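 active means highest replicate inhibition of at least 40%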
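material = purified tagged CAL PDZ domain construct (CerCALP) | buffer or medium = sodium phosphate/NaCl buffer pH 7.4 with TCEP, IgG, Thesit | reagent = TMR-labelled reporter peptide T*-PRC34 bound in PDZ groove | incubation = 1 h room-temperature incubation prior to read | measured by = fluorescence polarization (mP) | evaluation = percent inhibition from loss of millipolarization | control set = unlabelled peptide and DMSO controls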
Hits are given with their value; n = inactive; x = not tested or not shown. Shown are actives, neighbours in structure and some others; about 2.8% of the full set was active somewhere.

SMILES	SR-BI DiI inh	CAL PDZ FP-1	dFosB act	SR-BI uptake up	CAL PDZ FP-2
CCC(C)NCC(=O)Nc1cc(S(=O)(=O)N(CC)c2ccccc2)ccc1Cl (centres undefined)	72	n	n	n	n
Cc1cc(NC(=O)CSc2nc(N)c(NC(=O)c3ccccc3)c(=O)[nH]2)no1	n	n	n	n	n
Cc1ccc(Nc2nc(-c3sc(C)nc3C)cs2)cc1	n	n	n	n	n
Cc1cccnc1NC(=O)CSc1nnc(CNC(=O)c2cccc([N+](=O)[O-])c2)n1C	n	42	n	n	n
CCc1nnc(SCC(=O)NCCC2=CCCCC2)nc1CC	n	n	n	n	n
CCOc1ccc(N2CC(C(=O)Nc3cccc(S(=O)(=O)N4CCCC4)c3)CC2=O)cc1 (centres undefined)	n	n	n	n	n
COc1ccc(C)cc1NC(=O)C1CCN(C(=O)Cc2ccccc2)CC1	76	n	n	n	n
CC(OC(=O)c1ccc(NC(=O)CC#N)cc1)C(=O)NC(=O)NC1CCCCC1 (centres undefined)	n	x	58	x	n
C/C(=N\NC(=O)c1c(Cl)cnn1C)c1cccc(NC(=O)c2ccc(C)cc2)c1	85	n	n	n	n
O=S(=O)(NC1CC1)c1ccccc1	n	n	n	n	n
Cc1nn(-c2ccccc2)c(C)c1/C=N/NC(=O)c1cc(-c2cccs2)[nH]n1	80	n	n	n	n
COc1ccc(CNC(=O)CN2CCN(c3ccccc3O)CC2)cc1OC	n	n	n	n	n
COC(=O)[C@@H](Cc1ccccc1)NC(=O)Cn1cc(C)c(=O)[nH]c1=O	n	n	n	n	n
COc1ccc(C(=O)NN)cc1COc1ccc(Br)cc1	97	x	n	n	n
COc1cccc(-c2nc(N3CCCC3)c3ccccc3n2)c1O	n	n	n	n	n
CC(SCC(=O)Nc1ccccc1)c1nc2ccccc2c(=O)[nH]1 (centres undefined)	n	n	n	n	n
COc1ccc(OC)c(/C=N\NC(=O)c2ccc(-c3ccccc3)cc2)c1	77.5	n	n	x	n
O=C(NNS(=O)(=O)c1ccccc1[N+](=O)[O-])c1cccc(Br)c1	n	51	n	n	n
CCN(CC)c1ccc(NS(=O)(=O)c2ccc(OC)cc2)cc1	n	66	n	n	n
CC(=O)NC1C(=O)N(CCN2CCOCC2)c2ccc(C)cc21 (centres undefined)	n	64	n	n	n
CCN(CC)CCCNC(=O)C(C)Sc1nc(-c2ccccc2)cc(C(F)(F)F)n1 (centres undefined)	n	n	n	n	n
CC(C)OCCCN1C(=O)c2[nH]nc(-c3ccccc3O)c2C1c1cccc(Cl)c1 (centres undefined)	72	n	n	n	n
C(=Cc1c[nH]c2ccccc12)c1nccc2ccccc12	71	n	n	n	n
Cc1cc(C)n2nc(-c3ccco3)nc2n1	n	n	n	n	n
O=C(O)CCCCCNC(=O)C(=O)C1C(=O)Nc2ccccc21 (centres undefined)	n	n	n	n	n
SMILES	SR-BI DiI inh	CAL PDZ FP-1	dFosB act	SR-BI uptake up	CAL PDZ FP-2
C/C(=N/Nc1ccc(C(=O)c2c(C)cc3ccccn23)cc1[N+](=O)[O-])c1ccc(O)cc1	101	n	n	n	n
N#CNC(=Nc1ccccc1)SCc1ccc(C(=O)O)cc1	n	n	n	n	n
O=C(CCN1N=C(c2ccccc2)CCC1=O)NCCCN1CCOCC1	n	64.4	n	n	n
COC(=O)c1cc(S(=O)(=O)Nc2cc(S(=O)(=O)N(C)C)ccc2C)oc1C	n	n	n	n	n
Cc1c(C(=O)N2CCCCC2)c(S(=O)(=O)N2CCC(C)CC2)c(C)n1C	n	75	n	n	n
COc1ccc(OC)c(-c2csc(NC(=O)c3ccc(F)cc3)n2)c1	n	n	n	n	n
COc1ccc(/C=N/NC(=S)Nc2ccccc2)cc1	n	n	n	n	n
Cc1cccc(C(=O)N2CCc3cc(-c4nc(NC(=O)CN5CCCC5)sc4C)ccc32)c1	x	x	n	x	n
CCc1noc(C)c1C(=O)N1CCN(S(=O)(=O)c2cccs2)CC1	n	50	n	n	n
CC(C)c1ccc(NC(=O)C2C3C=CC4(O3)C2C(=O)N(CCCN2CCOCC2)C4C(=O)NC2CCCCC2)cc1 (centres undefined)	x	n	n	x	n
CC(Sc1ncn[nH]1)C(=O)c1c(N)n(C)c(=O)n(C)c1=O (centres undefined)	n	n	n	n	n
